Key:
[1] = Equilibrium association (binding) constant interacting with Unilamellar Vesicles of negatively charged DMPG in PBS buffer at pH 7.4 and 37 C; assay type: ADME
How it was run: (§1)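 Fluorescence anisotropy titration of 1 μM drug (lactone form) with small unilamellar vesicles, in PBS at pH 7.4 and 37 °C. Anisotropy was read about 1 min after adding drug at each lipid concentration to limit lactone hydrolysis. Adsorption isotherms were constructed, and K was taken from the slopes of double-reciprocal plots, with 10% uncertainty.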

[2] = Stability parameter for the compound at a concentration of 1 uM in human serum albumin(HSA) after 3h; assay type: ADME; settings: read-out: Lactone
How it was run: (§2)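 Lactone-to-carboxylate hydrolysis followed by HPLC; drug at 1 μM incubated at 37 °C for 3 h in human whole blood, plasma, or PBS (pH 7.4) with or without physiologically relevant levels of HSA or albumin-free RBCs ((5 ± 1) × 10^6 cell/μL). Plasma continuously aerated with blood gas to hold pH 7.5 ± 0.1. Blood kept at 5 °C before start. Value is % lactone remaining.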

[3] = Stability parameter for the compound in human blood after 3h; assay type: ADME; settings: read-out: Lactone
[4] = Stability parameter for the compound at a concentration of 1 uM in whole human blood after 3h; assay type: ADME; settings: read-out: Lactone; how it was run: as §2
[5] = Stability parameter for the compound at a concentration of 1 uM in plasma after 3h; assay type: ADME, cell-free; settings: read-out: Lactone; how it was run: as §2
[6] = Stability parameter for the compound in mouse blood after 3h; assay type: ADME; settings: read-out: Lactone
How it was run: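 Drug was incubated in mouse blood at pH 7.4 and 37 °C for 3 h. Blood was kept at 5 °C after drawing and before the start. The percent lactone remaining was measured by HPLC.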

[7] = Stability parameter for the compound at a concentration of 1 uM in red blood cells(RBC) after 3h; assay type: ADME, cell-based; settings: read-out: Lactone; how it was run: as §2
[8] = Stability parameter for the compound at a concentration of 1 uM in phosphate-buffered saline(PBS, pH 7.4) after 3h; assay type: physicochemical; settings: read-out: Lactone; how it was run: as §2
[9] = Equilibrium association (binding) constant interacting with Unilamellar Vesicles of electroneutral DMPC in PBSbuffer at pH 7.4 and 37 C; assay type: ADME; how it was run: as §1

| Structure (SMILES) | K DMPG [1] [M⁻¹] | remaining at 3 h, 1 µM [2] [%] | remaining at 3 h [3] [%] | remaining at 3 h, 1 µM [4] [%] | remaining at 3 h, 1 µM [5] [%] | remaining at 3 h [6] [%] | remaining at 3 h, 1 µM [7] [%] | remaining at 3 h, 1 µM [8] [%] | K DMPC [9] [M⁻¹] |
| --- | --- | --- | --- | --- | --- | --- | --- | --- | --- |
| CCC1(O)CC(=O)OCc2c1cc1n(c2=O)Cc2c-1nc1ccccc1c2[Si](C)(C)C(C)(C)C (stereo unspecified) | 19000 | 88.1 | 87 | 86.6 | 85 | 80 | 92 | 84.9 | 14000 |
| CCC1(O)CC(=O)OCc2c1cc1n(c2=O)Cc2c-1nc1ccc(O)cc1c2[Si](C)(C)C(C)(C)C (stereo unspecified) | 4000 | 82.9 | 85 | 84.9 | 61.5 | 70 | 88.5 | 83.1 | 8000 |
| CCC1(O)CC(=O)OCc2c1cc1n(c2=O)Cc2c-1nc1ccc(N)cc1c2[Si](C)(C)C(C)(C)C (stereo unspecified) | 9000 | 86.8 | 85 | 85.2 | 71.1 | 61 | 85.5 | 83.7 | 9000 |
| CCC(O)(CC(=O)O)c1cc2n(c(=O)c1CO)Cc1c-2nc2ccc(N)cc2c1[Si](C)(C)C(C)(C)C (stereo unspecified) | 80 | – | – | – | – | – | – | – | 800 |
| CCC(O)(CC(=O)O)c1cc2n(c(=O)c1CO)Cc1c-2nc2ccc(O)cc2c1[Si](C)(C)C(C)(C)C (stereo unspecified) | 100 | – | – | – | – | – | – | – | 700 |
| CCC1(O)CC(=O)OCc2c1cc1n(c2=O)Cc2c-1nc1ccc(N)cc1c2[Si](C)(C)C (stereo unspecified) | 800 | 81.4 | 56 | 56.4 | 40.3 | 72 | 84.8 | 82.8 | 1400 |
| CC[C@@]1(O)C(=O)OCc2c1cc1n(c2=O)Cc2cc3ccccc3nc2-1 [CAMPTOTHECIN] | 100 | – | 7 | – | – | 20 | – | – | 100 |
| CC[C@@]1(O)C(=O)OCc2c1cc1n(c2=O)Cc2cc3c(CN(C)C)c(O)ccc3nc2-1 [TOPOTECAN] | 50 | – | – | – | – | – | – | – | 10 |
